Calls of active or inactive are those of the source. The rule behind the calls is not given here.
How the values were obtained:
[1] = tested on: Staphylococcus aureus subsp. aureus USA300; assay: Inhibition of Staphylococcus aureus USA300 GFP-fused SaeRS at 20 uM after 8 hrs by fluorescence-based assay
Method in brief: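 Reporter strain S. aureus carrying a P_hlam-gfp fusion (kept on chloramphenicol 5 µg/ml) was grown in TSB to OD600 = 1 and diluted to 5x10^5 cells/ml with compound; DMSO served as blank. Cultures were shaken at 37 °C for 8 h, then GFP (ex 485/em 515 nm) and OD600 were read.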

Staphylococcus aureus [2] = assay: Antivirulence activity in Staphylococcus aureus USA300-infected Galleria mellonella larvae model injected at every 12 h interval for 72 hrs; type: functional, organism-based
Method in brief: (§1)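 G. mellonella larvae, 10 per group, were each injected with 20 µl of USA300 inoculum (5x10^6 cfu) into the lower left proleg and held at 37 °C in the dark without food. Treatment was given after infection and repeated every 12 h over 72 h, at doses up to 4.085 or 4.262 mg/kg body weight. Survival was scored daily along with activity, silk production and melanization.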

HeLa [3] = assay: Cytotoxicity against human HeLa cells assessed as reduction in cell viability at 8 uM after 72 hrs by fluorescein diacetate/propidium iodide double staining based confocal microscopy
[4] = tested on: Staphylococcus aureus subsp. aureus USA300; assay: Inhibition of Staphylococcus aureus USA300 SaeRS assessed as reduction in staphylokinase gene expression at 10 uM after 6 hrs by qRT-PCR analysis
Method in brief: (§2)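 S. aureus cultures were treated with compound for 6 h. Total RNA was stabilised and purified with enzymatic disruption, then reverse-transcribed with random hexamers. qRT-PCR used an intercalating dye, with transcripts normalised to 16S rRNA, in triplicate.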

[5] = tested on: Staphylococcus aureus subsp. aureus USA300; assay: Inhibition of Staphylococcus aureus USA300 SaeRS assessed as reduction in aureolysin gene expression at 10 uM after 6 hrs by qRT-PCR analysis
Staphylococcus aureus [6] = assay: Reduction in Staphylococcus aureus USA300 sarA gene expression at 10 uM after 6 hrs by qRT-PCR analysis; type: functional; method in brief: as §2
[7] = tested on: Staphylococcus aureus subsp. aureus USA300; assay: Inhibition of Staphylococcus aureus USA300 SaeRS assessed as reduction in alpha-hemolysin gene expression at 10 uM after 6 hrs by qRT-PCR analysis
[8] = biological target: T1, Histidine protein kinase SaeS (Staphylococcus aureus (strain NCTC 8325)) (UniProt Q2G2U1); assay: Binding affinity to Staphylococcus aureus MBP-fused SaeS by STD-NMR spectrophotometry
T1 sequence (whole entry): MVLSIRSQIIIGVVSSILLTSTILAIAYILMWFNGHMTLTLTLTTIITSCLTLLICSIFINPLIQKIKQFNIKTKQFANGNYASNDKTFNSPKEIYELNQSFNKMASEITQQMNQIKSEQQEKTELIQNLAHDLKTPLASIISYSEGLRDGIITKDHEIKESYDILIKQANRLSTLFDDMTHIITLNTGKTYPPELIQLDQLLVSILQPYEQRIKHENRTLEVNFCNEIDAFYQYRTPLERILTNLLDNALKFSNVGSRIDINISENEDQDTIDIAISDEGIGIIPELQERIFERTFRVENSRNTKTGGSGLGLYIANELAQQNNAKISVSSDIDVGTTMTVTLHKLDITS
Method in brief: (§3)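 Saturation transfer difference 1D NMR with ligand fixed at 1.0 mM, prepared from a stock in deuterated DMSO. Protein was either 30 µM minimal SaeS kinase domain fused to maltose binding protein (MBP-SaeS) or 0.1 mM minimal kinase domain, dialysed into NMR buffer beforehand.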

HeLa [9] = assay: Cytotoxicity against human HeLa cells assessed as reduction in cell viability at >IC50 concentration after 72 hrs by fluorescein diacetate/propidium iodide double staining based confocal microscopy
[10] = biological target: T1, Histidine protein kinase SaeS (Staphylococcus aureus (strain NCTC 8325)); assay: Binding affinity to Staphylococcus aureus SaeS kinase domain at 1 mM by 1D-NMR analysis; method in brief: as §3
Staphylococcus aureus [11] = assay: Growth inhibition of Staphylococcus aureus USA300 up to 64 uM after 8 to 20 hrs; type: organism-based
Method in brief: (§4)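 USA300 was grown in TSB at 37 °C with shaking at 250 rpm. Growth was followed in the presence of compound for 8 h and for 20 h, in triplicate.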

[12] = biological target: T1, Histidine protein kinase SaeS (Staphylococcus aureus (strain NCTC 8325)); assay: Inhibition of phosphotransfer reaction from recombinant Staphylococcus aureus phosphorylated His6-tagged SaeS kinase domain to Staphylococcus aureus SaeR expressed in Escherichia coli BL21(DE3) at 0.2 to 1 mM after 60 mins by coomassie-brilliant blue staining based SDS PAGE/autoradiographic analysis
Staphylococcus aureus [13] = assay: Antibacterial activity against Staphylococcus aureus USA300 assessed as log reduction in bacterial burden after 72 hrs; type: functional, organism-based
Method in brief: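 Galleria mellonella larvae (10 per group) injected in the lower left proleg with 5x10^6 cfu USA300 in 20 µl, held at 37 °C in the dark; treatment began 2 h post infection and was re-injected every 12 h for 72 h. Haemolymph was plated on blood agar to count S. aureus burden at 72 h.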

[14] = tested on: Staphylococcus aureus subsp. aureus USA300; assay: Inhibition of Staphylococcus aureus USA300 SaeRS assessed as reduction in gamma-hemolysin gene expression at 10 uM after 6 hrs by qRT-PCR analysis
Staphylococcus aureus [15] = assay: Antivirulence activity in Staphylococcus aureus USA300-infected Galleria mellonella larvae model assessed as larvae survival at 4.3 mg/kg injected at 2 hrs post infection at every 12 hr interval for 72 hrs (reference value: 20%); type: functional; method in brief: as §1
[16] = biological target: T1, Histidine protein kinase SaeS (Staphylococcus aureus (strain NCTC 8325)); assay: Binding affinity to Staphylococcus aureus SaeS assessed as T2-rerelaxation time of compound peak at 1 mM by 1D CPMG method
Method in brief: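 Transverse-relaxation-filtered 1D NMR using a CPMG pulse train. Ligand fixed at 1.0 mM, from a stock in deuterated DMSO; minimal SaeS kinase domain at 0.1 mM, dialysed into NMR buffer.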

[17] = tested on: Staphylococcus aureus subsp. aureus USA300; assay: Inhibition of Staphylococcus aureus USA300 SaeRS assessed as reduction in aureolysin gene expression at 8 uM after 6 hrs by qRT-PCR analysis
Staphylococcus aureus [18] = assay: Antivirulence activity in Staphylococcus aureus USA300-infected Galleria mellonella larvae model assessed as larvae survival at 4.1 mg/kg injected at 2 hrs post infection at every 12 hr interval for 72 hrs (reference value: 20%); type: functional; method in brief: as §1
[19] = biological target: T1, Histidine protein kinase SaeS (Staphylococcus aureus (strain NCTC 8325)); assay: Inhibition of phosphotransfer reaction from recombinant Staphylococcus aureus phosphorylated His6-tagged SaeS kinase domain to Staphylococcus aureus SaeR expressed in Escherichia coli BL21(DE3) at 0.2 mM after 60 mins by coomassie-brilliant blue staining based SDS PAGE/autoradiographic analysis
Staphylococcus aureus [20] = assay: Growth inhibition of Staphylococcus aureus USA300 at 16 uM after 20 hrs; type: organism-based; method in brief: as §4
[21] = tested on: Staphylococcus aureus subsp. aureus USA300; assay: Inhibition of Staphylococcus aureus USA300 SaeRS assessed as reduction in alpha-hemolysin gene expression at 8 uM after 6 hrs by qRT-PCR analysis
[22] = tested on: Staphylococcus aureus subsp. aureus USA300; assay: Inhibition of Staphylococcus aureus USA300 SaeRS assessed as reduction in gamma-hemolysin gene expression at 8 uM after 6 hrs by qRT-PCR analysis
Staphylococcus aureus [23] = assay: Growth inhibition of Staphylococcus aureus USA300 at 64 uM after 20 hrs; type: organism-based; method in brief: as §4
Staphylococcus aureus [24] = assay: Reduction in Staphylococcus aureus USA300 sarA gene expression at 8 uM after 6 hrs by qRT-PCR analysis; type: functional; method in brief: as §2
[25] = tested on: Staphylococcus aureus subsp. aureus USA300; assay: Inhibition of Staphylococcus aureus USA300 SaeRS assessed as reduction in staphylokinase gene expression at 8 uM after 6 hrs by qRT-PCR analysis; method in brief: as §2

## CC(C)=CCC/C(C)=C/Cc1c(O)ccc(C(=O)/C=C/c2ccc(O)cc2)c1O
[1]
  inhibition: inactive

## C=CCc1c(O)ccc(C(C)=O)c1O
[1]
  inhibition: inactive

## C=C(C)CCC=C(C)C
[1]
  inhibition: inactive

## C=CCc1c(O)ccc(C(=O)/C=C/c2ccc(O)cc2)c1O
[1]
  inhibition: inactive

## C=C(C)C(O)CC/C(C)=C/Cc1c(O)ccc(C(=O)CC(O)c2ccc(O)cc2)c1O (centres undefined)
Staphylococcus aureus [2]
  Activity: Dose-dependent effect
HeLa [3]
  Activity: Non-Toxic
[4]
  inhibition: Active
[5]
  inhibition: Active
Staphylococcus aureus [6]
  Activity: inactive
[7]
  inhibition: Active
[8]
  Activity: Active
HeLa [9]
  Activity: Non-Toxic
[10]
  Activity: Active
Staphylococcus aureus [11]
  growth inhibition (GI): Non-Toxic
[12]
  inhibition: inactive
Staphylococcus aureus [13]
  Activity: Dose-dependent effect
[14]
  inhibition: Active
Staphylococcus aureus [15]
  survival at 4.3 mg/kg: 100%
[16]
  Activity: Active

## O=C(/C=C/c1ccc(O)cc1)c1ccc(O)cc1O
[1]
  inhibition: inactive

## COc1ccc(C(=O)/C=C/c2ccc(O)cc2)c(O)c1C/C=C(\C)CCC=C(C)C
[1]
  inhibition: inactive

## C=C(C)C(O)CC/C(C)=C/Cc1c(O)ccc(C(=O)/C=C/c2ccc(O)cc2)c1O (centres undefined) [XANTHOANGELOL B]
Staphylococcus aureus [2]
  Activity: Dose-dependent effect
HeLa [3]
  Activity: Non-Toxic
[17]
  inhibition: Active
Staphylococcus aureus [18]
  survival at 4.1 mg/kg: 100%
[19]
  inhibition: inactive
Staphylococcus aureus [20]
  growth inhibition (GI): Toxic
[21]
  inhibition: Active
[22]
  inhibition: Active
HeLa [9]
  Activity: Non-Toxic
Staphylococcus aureus [23]
  growth inhibition (GI): Toxic
Staphylococcus aureus [24]
  Activity: inactive
Staphylococcus aureus [13]
  Activity: Dose-dependent effect
[25]
  inhibition: Active
